# This is a sample that favours compounds with a hit; in the whole collection about 1.8% have one here.
# Bfl-1 A1 inh: inhibitors of the anti-apoptotic protein A1, read as caspase activation; caspase activation, % (no concentration beside the values); 330,000 compounds, 0.066% hits; MEF A1-2A-BIM cells, Caspase-Glo 3/7 luminescence, 3 h; percent of clofoctol response, vehicle zero; AID 2462;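 active means over half of replicate activation scores above 10%, or exactly half above 10 with the replicate mean above 10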
# HKDC1 inhibitor: HKDC1 (human) hexokinase inhibition; Q2TB90; recombinant HKDC1, G6PDH/diaphorase resazurin coupled fluorescence; inhibition, % at 20 µM; 340,000 compounds, 0.16% hits; AID 493160;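 active means inhibition above about 35% when tested at 20 µM, limit read from the data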;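 further: plate controls were DMSO wells with enzyme for no effect and DMSO wells lacking enzyme for full effect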
#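 Assay system: recombinant HKDC1 hexokinase; detection: coupled resazurin fluorescence, excitation 525 nm, emission 613 nm; benchmarks: DMSO-plus-enzyme-mix negative control, buffer-substituted positive control; compound dosing: single 20 µM dose; schedule: 90 min at room temperature in dark; also added: glucose plus 1 mM ATP as hexokinase substrates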
# ATG4B inhibitor: inhibitors of human ATG4B cysteine protease; inhibition, % at 8.33 µM; AID 504462; ATG4B cleavage of LC3-PLA2, NBD-HPC fluorescence, 1 h; 340,000 compounds, 0.51% hits; in the data active means inhibition above about 40%
# Target sequence (Q9Y4P1 whole entry, looked up): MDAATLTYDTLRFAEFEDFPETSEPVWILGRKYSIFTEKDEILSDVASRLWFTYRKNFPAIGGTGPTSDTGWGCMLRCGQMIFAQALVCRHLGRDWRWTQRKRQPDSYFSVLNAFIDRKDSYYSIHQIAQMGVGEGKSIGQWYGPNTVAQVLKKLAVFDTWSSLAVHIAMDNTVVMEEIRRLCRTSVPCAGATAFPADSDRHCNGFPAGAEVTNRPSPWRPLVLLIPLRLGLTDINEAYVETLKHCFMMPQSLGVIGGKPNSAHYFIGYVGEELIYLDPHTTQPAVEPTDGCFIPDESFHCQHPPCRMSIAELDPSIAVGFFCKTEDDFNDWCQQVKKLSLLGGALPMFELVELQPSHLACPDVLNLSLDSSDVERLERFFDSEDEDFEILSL
# HDAC3 inh: human HDAC3 inhibition | inhibition, % at 8.3 µM | recombinant HDAC3, fluorogenic peptide/trypsin coupled, fluorescence | O15379 | 320,000 compounds, 0.15% hits; in the data active means inhibition above about 26%, passing the limit was not always enough
# AI-2 QS mod: Vibrio harveyi AI-2 quorum sensing modulation | Vibrio harveyi JMH597 AI-2 luminescence/OD600 ratio, 9 h; active compounds read low; strain lacks LuxN and CqsS sensors; 0 = neutral-control median | activity change, % at 7.5 µM | 300,000 compounds, 0.4% hits; in the data active means activity change below about -75%, passing the limit was not always enough;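 further: luminescence divided by OD600 gain over 9 h not by final OD600 alone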
# LANA-H2B inh: blocks KSHV LANA binding to histone H2A/H2B. Q9QR71. cell-free LANA-H2A/H2B peptide, fluorescence polarization. inhibition, % (concentration not given with the values). 320,000 compounds, 0.6% hits. AID 2629; in the data active means inhibition mostly above about 10%, no sharp cut-off; inactive means mostly below about 6.7%
# The depositor's hits bear a star; . = no result shown; + = active, no number.
SMILES,Bfl-1 A1 inh,HKDC1 inhibitor,ATG4B inhibitor,HDAC3 inh,AI-2 QS mod,LANA-H2B inh
COc1ccc(CCNS(=O)(=O)c2ccc(Br)s2)cc1,0.5,2.6,-5.6,1.8,-77.9*,-1.6
COC(=O)c1ccc(NC(=O)COC(=O)c2cccc3c(=O)c(C)c(-c4ccccc4)oc23)cc1,1.0,2.9,-23.5,-2.6,31.5,2.9
C/C(=N\N=C(N)N)c1ccc(C)c(C)c1,0.3,-0.1,-0.3,-4.2,4.0,14.6*
O=C(NCc1ccc(/C=N\NC(=O)C(=O)Nc2ccccc2Br)o1)C(=O)Nc1ccccc1,10.6*,-7.0,8.4,5.4,13.9,-0.3
Fc1ccc(CN2C3=NCCCN3c3ccccc32)cc1,0.3,-7.9,-4.0,0.6,23.2,58.9*
O=C(OCn1ncc(Br)c(Br)c1=O)c1ccc(F)cc1,1.0,27.8,1.9,8.6,-81.3*,-2.8
COc1ccc(NC(=O)C2CCCN(c3nn4c(=O)cc(C)nc4s3)C2)c(OC)c1 (stereo not given),-0.8,-2.0,3.3,3.0,-0.9,10.9*
O=c1c2ccccc2sn1-c1ccccc1,-7.8,-3.3,-8.7,49.1*,27.6,-4.1
CN(C)CCCOc1ccc(Cl)cc1Br,0.5,-9.2,2.8,-1.5,5.7,1.1
Cc1ccc(S(=O)(=O)/N=C(/Nc2ccc([N+](=O)[O-])cc2[N+](=O)[O-])c2ccccc2)cc1,-1.7,2.4,-7.0,5.7,.,-2.1
CC(=O)C1(O)CCC2C3CC(C)C4=CC(=O)C=CC4(C)C3(F)C(O)CC21C (stereo not given),.,-3.4,3.7,.,.,.
Cc1ccc(C2=NN(CC(=O)NCCN(CC(C)C)CC(C)C)C(=O)CC2)cc1,0.8,-1.5,-5.7,-5.6,4.2,15.1*
N#Cc1nc(-c2ccccc2Cl)oc1NCc1ccco1,0.1,14.5,7.2,5.2,-80.3*,-4.2
CCC(=O)n1nc(-c2cccnc2)nc1NCc1ccc(F)cc1,1.7,-4.0,-7.5,28.7*,7.4,-1.5
C[C@H](CO)N1C[C@H](C)[C@@H](CN(C)Cc2ccncc2)Oc2c(NC(=O)Cc3ccccc3)cccc2C1=O,0.3,-2.9,-1.2,6.8,.,-2.2
N/C(=N\OC(=O)CCCOc1ccccc1)c1ccncc1,-0.9,-7.3,-7.2,1.9,-14.9,1.7
N/C(=N/OC(=O)c1ccccc1Cl)c1ncc([N+](=O)[O-])s1,-1.0,8.4,-10.2,0.3,-86.3*,0.6
CCOc1cc(/C=C\[N+](=O)[O-])ccc1OCC(=O)Nc1ccccc1C,30.9*,9.8,2.9,8.1,20.4,5.0
CC(C)c1cccc(-c2ccc3c(c2)S(=O)(=O)c2cccc(C(=O)NCc4ccccc4Cl)c2C3=O)c1,12.1*,-6.1,8.8,-9.1,.,1.3
Cc1ccc(N(CC(=O)Nc2cc(Cl)ccc2Oc2ccccc2)S(C)(=O)=O)cc1C,0.7,-2.8,-1.1,26.7*,49.0,-3.9
O=C1/C(=C/c2ccc([N+](=O)[O-])cc2)Oc2cc(O)ccc21,-9.2,5.8,-4.0,-2.3,-82.8*,0.7
CC(=O)Nc1ccc(Cc2nc3c([nH]2)c(=O)n(C)c(=O)n3C)cc1,0.9,.,.,0.0,19.2,-2.1
Cc1ccc(S(=O)(=O)Oc2cccc([N+](=O)[O-])c2)cc1,.,-0.6,0.1,.,.,.
O=C(Cc1ccc(F)cc1)Nc1cccc(-c2cn3c(n2)SCC3)c1,-0.2,4.4,5.3,-5.1,22.7,+
O=C(c1ccccc1)N1CCN(C(=O)c2ccccc2)c2ccccc21,.,-3.3,-13.0,.,.,.
SMILES,Bfl-1 A1 inh,HKDC1 inhibitor,ATG4B inhibitor,HDAC3 inh,AI-2 QS mod,LANA-H2B inh
C=CCN1C(=O)/C(=C2\SC(N3CCOCC3)=NC2=O)c2cc(Br)ccc21,-0.7,7.3,-7.1,0.5,4.8,19.1*
O=C(COC(=O)c1cnccn1)Nc1cccc(F)c1,0.1,1.0,0.4,4.0,.,4.5
Cc1ccc(C(=O)Oc2oc(-c3ccccc3)nc2C=Nc2ccc(N(C)C)cc2)cc1,-1.4,5.5,-6.0,-9.5,46.9,-23.3
CCOC(=O)CSC1=NC(=O)/C(=C/c2ccc(OC)cc2)S1,-0.8,-0.8,-3.1,79.8*,13.9,3.9
COc1ccc(C(=O)Nc2ccc(S(=O)(=O)Nc3nccc(C)n3)cc2)cc1,0.3,0.1,-4.0,-0.6,23.8,1.6
NNc1ncnc2c1cnn2-c1ccccc1,-0.7,-6.7,-13.0,6.0,24.9,26.3*
COc1cccc(N=Cc2nc(-c3ccccc3)oc2OC(C)=O)c1,1.6,-2.2,-9.8,59.2*,-1.1,3.4
CC1CC(C)CN(C(=O)c2ccc(-c3ccc([N+](=O)[O-])cc3)o2)C1 (stereo not given),10.1*,8.8,-0.4,2.5,30.5,-3.6
CCOc1ccccc1N,0.0,0.9,2.3,-0.2,.,23.1*
Cc1ccc2c(c1)C(=O)N1[C@H]3c4cc(Cl)ccc4OC[C@@H]3[C@H](c3ccccc3)[C@]1(C)C(=O)N2,0.3,-3.5,-3.2,5.8,.,0.7
CC1(NC(=O)N2CCCCC2)CCS(=O)(=O)C1 (stereo not given),.,-2.8,-0.1,-3.4,16.5,19.1*
COCCCn1c(SCC(=O)Nc2oc(C)c3c(C)n[nH]c(=O)c23)nc2ccccc2c1=O,0.2,-1.3,-1.9,-1.2,9.3,1.6
C=CC[C@H](CC(=O)N(CCO)Cc1ccccc1)C(=O)N[C@H](COC(=O)[C@@H](CC=C)Cc1ccc(F)cc1)Cc1c[nH]c2ccccc12,0.0,8.9,-7.5,40.9*,.,3.7
Cc1ccc(NC(=O)c2cccc(NC3=NC4CS(=O)(=O)CC4S3)c2)cc1 (stereo not given),.,1.0,-9.2,1.0,14.9,-8.1
CC(=O)c1cnn(-c2cc(Oc3cccc(C)c3)ncn2)c1C,0.0,-0.5,-9.9,-4.9,17.4,6.9
Cc1cccc(C(=O)OC(C)C(=O)N2CCN(Cc3ccccc3)CC2)c1 (stereo not given),.,-5.0,-6.8,.,.,.
CC(C)(C)N=C1NC(=NC(C)(C)C)c2ccccc21,0.4,-12.3,6.7,-11.3,23.5,-1.2
N#CCCN(C(=O)COc1ccc(C#N)cc1)c1ccc(F)cc1,-0.8,1.5,-0.4,6.0,10.3,-1.1
CN(CC(=O)Nc1ccccc1Br)C(=O)c1ccccc1OCc1ccc(Cl)cc1,.,-1.5,-4.1,.,.,.
O=C(COc1ncnc2ccccc12)Nc1ccccc1[N+](=O)[O-],1.0,-9.3,-4.8,5.4,26.7,-2.0
O=C(Nc1nnc(-c2ccco2)o1)c1cccc(Cl)c1,-1.1,-0.5,4.6,-1.4,-133.5*,0.4
Cc1c(C(=O)NCc2ccoc2)oc2ccc3c(c12)C(=O)CC(C)(C)O3,-0.4,0.0,-4.6,5.3,14.5,28.7*
Cc1ccccc1CS(=O)(=O)c1nnc([C@H](Cc2ccccc2)NC(=O)OC(C)(C)C)o1,0.9,1.3,-3.4,45.7*,7.8,-1.3
